Results from different studies.
Protocols differ between the studies behind these lines.
Target: Rhodopsin kinase GRK1 (GRK1, Homo sapiens, UniProt Q15835)
Residues used in one study (Q15835 1-563): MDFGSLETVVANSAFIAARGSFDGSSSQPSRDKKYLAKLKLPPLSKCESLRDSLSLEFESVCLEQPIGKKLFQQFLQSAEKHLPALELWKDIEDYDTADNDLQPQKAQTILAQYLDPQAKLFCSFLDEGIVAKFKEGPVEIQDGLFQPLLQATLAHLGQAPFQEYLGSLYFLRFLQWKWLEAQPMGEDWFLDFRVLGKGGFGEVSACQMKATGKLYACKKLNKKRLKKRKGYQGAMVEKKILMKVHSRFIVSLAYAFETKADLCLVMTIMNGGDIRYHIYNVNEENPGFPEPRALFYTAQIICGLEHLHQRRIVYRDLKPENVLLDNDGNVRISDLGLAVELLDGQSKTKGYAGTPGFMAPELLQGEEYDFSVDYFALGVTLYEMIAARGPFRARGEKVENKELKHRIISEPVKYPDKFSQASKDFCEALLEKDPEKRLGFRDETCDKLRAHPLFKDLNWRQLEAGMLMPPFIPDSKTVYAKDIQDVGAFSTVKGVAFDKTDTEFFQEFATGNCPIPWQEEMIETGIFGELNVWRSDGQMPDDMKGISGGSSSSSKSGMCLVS

C[C@H](c1ccc(F)cc1)N(Cc1cccc(C(=O)O)c1)C(=O)c1cnc2ccccc2c1 — remaining binding (cell-free assay, competition with immobilised ligand; 1 µM): 100%
O=C(Nc1cnn(-c2csc(C(=O)NC3COC3)c2)c1)Nc1ccccc1Cl — remaining activity (enzyme activity, inhibitor; 5 µM): 91.9%
CC(C)(O)[C@H]1CC[C@H](Nc2ccc3ncc(-c4cccc(C(F)(F)F)c4)n3n2)CC1 — remaining activity (enzyme activity, inhibitor; 1 µM): 89.2%
Cn1c2c(Cl)c(Cl)ccc2c2cc[nH]c(=O)c21 — ΔTm (thermal stability, DSF; 10 µM): 1.5 °C
CN1CC(Oc2cnc(C#N)cc2-c2ccn3nc(NC(=O)C4CC4)cc3c2)C1 — inhibition (enzyme activity, inhibitor; 1 µM): 1%
CC(C)CC(=O)N1CCc2nc(-c3ccc(Br)cc3)nc(N(C)Cc3ccccc3)c2C1 — remaining binding (cell-free assay, competition with immobilised ligand; 0.1 µM): 100%
CCN1CCC2(CC1)NC(=O)c1c(c3ccc(Cl)c(Cl)c3n1C)C2C#N (racemic) — ΔTm (thermal stability, DSF; 10 µM): 1.2 °C
COc1ccc2c(c1)O[C@H](c1ccc(OC)c(OC)c1)C[C@@H]2NC(=O)C1(c2ccc3c(c2)OC(F)(F)O3)CC1 — remaining binding (cell-free assay, competition with immobilised ligand; 1 µM): 97%
N#CC1c2c([nH]c3c(Cl)c(Cl)ccc23)C(=O)NC12CCCCC2 (racemic) — ΔTm (thermal stability, DSF; 10 µM): 0.6 °C
Cc1ccc(NC(=O)c2ccc(C)c(C(F)(F)F)c2)cc1C#Cc1nn(C2CCC(O)CC2)c2ncnc(N)c12 (stereo not drawn) — remaining signal (cell-free assay; 10 µM): 94%
Cc1cc(NC(=O)c2cccc3cc(-c4cccc5[nH]nc(N)c45)ccc23)ccc1F — activity vs control (enzyme activity, inhibitor; 0.1 µM): 85%
Cn1c2c(c3ccc(Cl)c(Cl)c31)C(C#N)C1(CCNCC1)NC2=O (racemic) — ΔTm (thermal stability, DSF; 10 µM): 2.4 °C
NS(=O)(=O)c1cc(NC(=O)Cc2ccccc2)ccc1Oc1cccc(Cl)c1 — remaining binding (cell-free assay, competition with immobilised ligand; 1 µM): 83%
Cn1c2c(c3ccc(Cl)c(Cl)c31)C(C#N)C1(CCN(C(=O)OC(C)(C)C)CC1)NC2=O (racemic) — ΔTm (thermal stability, DSF; 10 µM): 0 °C
CNCc1ccccc1-c1csc([C@H](C)Nc2nc(C)nc3cc(OC)c(OC)cc23)c1 — remaining binding (cell-free assay, competition with immobilised ligand; 1 µM): 100%
